# In ChEMBL document CHEMBL4513216, “Probing the Open Global Health Chemical Diversity Library for Multistage-Active Starting Points for Next-Generation Antimalarials” (ACS Infect Dis, 2020):
# Test: Toxicity liver stage against HepG2, at 10uM
# Type: cell-based
# Set-up: test concentration 10 uM, cell line HepG2-A16-CD81EGFP
# Conditions: human, HepG2-A16-CD81EGFP cells; read-out: INHIBITION
# Procedure, shortened: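 Uninfected HepG2-A16-CD81EGFP cells, 3 × 10^3 per well, 1536-well, plated on prespotted compound at 10 μM final, parasite-free screening media added to match infected plates; puromycin 10 μM positive, DMSO 0.5% negative; run in parallel with 48 h PbLuc assay at 37 °C, 5% CO2; viability by CellTiter-Glo luminescence, normalized to controls.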
row,Structure (SMILES),cytotoxicity at 10 µM [%]
1,O=C(NCCCN1CCCC1=O)c1ccc(-n2ccc3ccccc32)s1,6.69
2,O=C(O)c1cn(-c2ccccn2)c(=O)c2ccccc12,0.847
3,COc1ccc(C(=O)CNC(=O)c2nc(Cl)sc2C(C)C)cc1,-3.15
4,O=S(=O)(NCC1(c2cccs2)CCCC1)c1cccnc1,-2.56
5,CCS(=O)(=O)N1CCC2(CC1)CN(C(=O)N(C)C)Cc1ccccc12,2.67
6,Cc1cccc(CN2CCCC23CCNC3)n1 (stereo not given),4.82
7,COc1ccc(CN2CCO[C@H]3CN(C(=O)C4CC4)CC[C@H]3C2=O)cc1,-147
8,Cc1ccc(N2CCC3(CCN(C(=O)C4CCOC4)CC3)CC2)nn1 (stereo not given),-0.28
9,CCN(CC)Cc1cnc2n1CCN(C1CCOC1)CC2 (stereo not given),-146
10,CN1CCN(Cc2cn3c(n2)CN(CC2CC2)CC3)CC1,-119
11,CCOCC1CN(Cc2ccco2)Cc2ccnn2C1 (stereo not given),-149
12,Cc1nc(N(C)C)nc2c1COCC21CCN(C(=O)NCC(C)C)C1 (stereo not given),7.63
13,O=C(CC1CC1)N1CCC2(CC1)CC(Oc1ccccc1)CO2 (stereo not given),-0.82
14,Cc1ccc(CN2CCC3(CC2)CC(NC(=O)c2ccccn2)CO3)o1 (stereo not given),3.8
15,O=C(CC1Cn2ncnc2NC1=O)Nc1ccccc1 (stereo not given),6.11
16,COc1ccc(C(C)Nc2nc3c(C)nn(C)c3c(=O)n2C)cc1 (stereo not given),1.89
17,CC(C)(C)C(=O)N1CCCc2c(cnn2-c2ccccc2)C1,7.15
18,Cc1nccn1-c1ccc(CN2CC3C[C@@H](O)CN3C[C@@H]2C)cc1 (stereo not given in full),6.26
19,CNc1cncc(C2CCCN2S(=O)(=O)c2ccccc2)n1 (stereo not given),-22
20,O=C1Nc2ccccc2CN(CC2CCCC2)C12CCNC2 (stereo not given),7.83
21,CCn1cc(NC(=O)N2CCN(C(=O)Oc3ccccc3)CC2)cn1,1.1
22,CC(C(=O)N1CCCC1)S(=O)(=O)Cc1nc(C(C)(C)C)no1 (stereo not given),8.18
23,CC(C)(C)CC(=O)N1CCc2sccc2C1,3.61
24,COC(=O)c1cccc(S(=O)(=O)Nc2ncc(C)s2)c1,0.158
25,CCCN(Cc1cnn(C)c1)S(=O)(=O)c1cccc(F)c1C#N,-9.04
26,CCC1CCCCCN1C(=O)c1ccc(N2CCC(O)CC2)cc1 (stereo not given),-9.77
27,COC(=O)C1CCN(C(=O)Cn2ccc(-c3ccsc3)n2)CC1,-6.58
28,COC(=O)c1ccoc1CN(C)CC(=O)NC1CC1,-1.96

row,Structure (SMILES),cytotoxicity at 10 µM [%]
1,CC(C)(C)CN(CCC#N)C(=O)Nc1cccc(N2CCNC2=O)c1,-9.86
2,COc1cc2c(nn1)CCN(Cc1noc(-c3ccccc3)n1)C2,-1.49
3,CC(C)Cn1cc(NC(=O)c2cccc(N(C)C)c2)cn1,11.8
4,CCC(C)S(=O)(=O)N(Cc1ccco1)Cc1ccccc1O (stereo not given),9.99
5,Cc1csc(C(C)(C)NCc2ncc(-c3ccc(F)cc3)o2)n1,8.27
6,CN(C)C(=O)c1cccc(CCNS(=O)(=O)c2ccccc2)c1,-4.12
7,NC(=O)CC1CCN(CC(O)c2ccc(Br)cc2)CC1 (stereo not given),-7.74
8,CCn1c(C)nnc1CN(C)C1CCN(Cc2ccon2)C1 (stereo not given),0.793
9,CC(C)(C)n1cc(NC(=O)C2CN(Cc3ccccc3)CCO2)cn1 (stereo not given),0.935
10,Oc1cccc(C2CN(c3nnc(C4CC4)s3)CCO2)c1 (stereo not given),1.07
11,O=C(CN1CCCC(Cn2cncn2)C1)Nc1cccnc1 (stereo not given),2.01
12,CC(C)c1cnc(CN(C)C2CCN(CCc3ccncc3)C2)o1 (stereo not given),-0.296
13,COCCNC(=O)C1CCCN1S(=O)(=O)c1sc(=O)[nH]c1C (stereo not given),2.17
14,OCC(O)CSCc1nnc(-c2ccc(Cl)cc2)o1 (stereo not given),10.8
15,CN(CC(F)(F)F)C(=O)c1ccc(F)c(NS(C)(=O)=O)c1,-2.05
16,O=C(Cc1cnn(-c2ccccc2)n1)NC1CCOCC1,-9.72
17,O=C(NC1CCN(c2ncccn2)CC1)c1cc2c([nH]c1=O)CCC2,1.28
18,O=C(CC(F)(F)F)NC(c1ccc(Cl)cc1)c1ncon1 (stereo not given),2.14
19,Cc1nn(C)c(C)c1CC(C)NC(=O)NCc1ccoc1C (stereo not given),0.43
20,CC(=O)NCCc1ccc(S(=O)(=O)Nc2ccc(C)cc2F)s1,-5.48
21,O=C1NC(c2cnc(C3CCC3)s2)Nc2ncccc21 (stereo not given),0.992
22,CC1CN(Cc2ccccc2)CCCN1CCNS(C)(=O)=O (stereo not given),-3.72
23,CC(C)c1nc(C2CCCN(c3cnc4ccccc4n3)C2)no1 (stereo not given),2.11
24,CCN(C)CC1CCN(C(=O)Nc2ccc(C)cc2)C1 (stereo not given),2.89
25,CSC1(CNC(=O)c2cccc(-n3cccn3)c2)CCOCC1,-2.44
26,CC(NCC(F)(F)F)c1ccc(S(C)(=O)=O)c(F)c1 (stereo not given),1.79
27,CC(c1cccnc1)N(C)Cc1csc(-c2ccccn2)n1 (stereo not given),-10.4
